For series [1], the system named is DU-145. The experiment in a line: Induction of apoptosis in human DU-145 cells at IC50 concentration incubated for 48 hrs by YO-PRO and PI staining based flow cytometry analysis. Format: functional, cell-based. The essentials:
(§1)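 After 48 h CBD, DU145 (4 × 10^4 per well) or PC-3 (3 × 10^4 per well) supernatant and trypsinised cells pooled. Stained in ice-cold PBS with YO-PRO (1:1000) and propidium iodide (1:1000). Flow cytometry gated live, early apoptotic and late apoptotic cells and DNA fragmentation.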
In general terms: In flow cytometry, cells or beads pass a laser one at a time.

The test system of series [2] is PC-3. Kind of series: Induction of apoptosis in human PC-3 cells assessed as reduction in fraction of healthy cells at 1 to 10 uM incubated for 72 hrs by YO-PRO and propidium iodide staining based high content imaging fluorescence microscopic analysis. Format: functional, cell-based. As to conditions: dose 1-10 µM. The essentials: (§2)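 DU145 or PC-3 cells seeded at 2 × 10^3 per well and given CBD at 1, 5 or 10 μM with serum for 72 h; staurosporine as positive control. Stained 30 min with Hoechst 33342 (1:5000), YO-PRO-1 (1:1000) and PI (1:1000). High-content imaging with a 63× water objective. Hoechst gave confluency, nucleus area and circularity; YO-PRO/PI gave healthy, early and late apoptotic fractions.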

Series [3] has as its system PC-3. Kind of series: Antiproliferative activity against human PC-3 cells assessed as reduction in cell count at IC50 concentration incubated for 48 hrs by flow cytometry analysis. The format is functional, cell-based. The essentials:
(§3)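 Six-well seeding at 4 × 10^4 (DU145) or 3 × 10^4 (PC-3) cells per well; CBD for 48 h. Supernatant and trypsinised adherent cells pooled and resuspended in ice-cold PBS. Cells counted by flow cytometry with forward/side scatter gating; at least three independent experiments.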

Series [4] has as its system DU-145. The experiment in a line: Induction of apoptosis in human DU-145 cells assessed as late apoptotic cells at 1 to 10 uM incubated for 72 hrs by YO-PRO and propidium iodide staining based high content imaging fluorescence microscopic analysis. The following applies: dose 1-10 µM. Format: functional, cell-based. Put shortly:
as §2

In series [5] the test system is PC-3. The experiment in a line: Antiproliferative activity against human PC-3 cells assessed as reduction in cell viability incubated for 72 hrs in presence of capsazepine by MTT assay. The format is functional, cell-based. The essentials:
(§4)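 DU145 or PC-3 cells pretreated 1 h with SR141716 (CB1 antagonist), SR144528 (CB2 antagonist), capsazepine (TRPV1 antagonist) or LPI (GPR55 agonist), then given CBD for 72 h. MTT read-out as % of vehicle. Compared with CBD alone by t-test; at least three independent experiments.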
On the technique in general: Formazan colour is commonly taken as a measure of viable cells.

The subject of series [6] is DU-145. The experiment in a line: Antiproliferative activity against human DU-145 cells assessed as reduction in cell count at IC50 concentration incubated for 48 hrs by flow cytometry analysis. Format: functional, cell-based. The essentials: as §3
In series [7] the test system is DU-145. The experiment in a line: Induction of cell cycle arrest in human DU-145 cells assessed as arrest in G2/M phase by measuring reduction in CDK7 protein expression at IC50 concentration incubated for 48 hrs by Western blotting analysis. Format: functional, cell-based. The essentials:
(§5)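 DU145 or PC-3 cells seeded at 5 × 10^4 per well and given CBD for 48 h. Lysed in ice-cold RIPA with protease/phosphatase inhibitor; 40 μg protein per lane, SDS-PAGE, PVDF transfer, milk block. Primary antibodies overnight at 4 °C, then HRP secondary 1 h at room temperature, chemiluminescence. Densitometry normalised to loading control, then to vehicle; at least three experiments.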
For orientation: In western blotting, separated proteins are transferred to a membrane and probed.

Series [8] deals with PC-3. Kind of series: Antiproliferative activity against human PC-3 cells assessed as reduction in cell viability incubated for 72 hrs in presence of LPI by MTT assay. The format is functional, cell-based. Put shortly:
as §4

Series [9] deals with DU-145. The experiment in a line: Antiproliferative activity against human DU-145 cells assessed as reduction in cell viability incubated for 72 hrs in serum deprivation condition by MTT assay. The format is functional, cell-based. The following applies: DU-145, 72 h. The essentials: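 Cells seeded at 1 × 10^3 (DU145, PC-3), 6 × 10^3 (LNCaP), 2 × 10^3 (PWR-1E) or 4.5 × 10^3 (RWPE-1) per well and left to adhere 24 h. CBD (0–100 μM) then given for 72 h in serum-free medium. MTT added for 3 h at 37 °C, formazan dissolved in DMSO, absorbance read at 570 nm. Viability is % of vehicle; IC50 by nonlinear regression; at least three independent experiments.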

The subject of series [10] is DU-145. The experiment in a line: Induction of cell cycle arrest in human DU-145 cells assessed as arrest in G1/S phase by measuring reduction in CDK2 protein expression at IC50 concentration incubated for 48 hrs by Western blotting analysis. Format: functional, cell-based. Put shortly: as §5
Series [11] has as its system DU-145. Kind of series: Induction of cell cycle arrest in human DU-145 cells assessed as arrest in G1/S phase by measuring reduction in cyclin D3 protein expression at IC50 concentration incubated for 48 hrs by Western blotting analysis relative to control. Further details: scale not given: the % may be the effect or the level left. The format is functional. Put shortly:
as §5

For series [12], the system named is DU-145. The experiment in a line: Induction of cell death in human DU-145 cells assessed as reduction in cell nucleus circularity at 1 to 10 uM measured after 72 hrs by Hoechst 33342 staining based high content imaging fluorescence microscopic analysis. Format: functional. The following applies: dose 1-10 µM. Put shortly:
as §2

The subject of series [13] is DU-145. The experiment in a line: Antiproliferative activity against human DU-145 cells assessed as reduction in cell viability incubated for 72 hrs in presence of 10% FBS by MTT assay. The following applies: DU-145, 72 h. The format is functional, cell-based. The essentials:
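Cells left to adhere 24 h, then exposed to CBD (0–100 μM) for 72 h in medium with 10% FBS. MTT incubation 3 h at 37 °C, DMSO solubilisation, A570. Viability relative to vehicle; IC50 from nonlinear regression; at least three independent experiments.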

Series [14] relates to PC-3. The experiment in a line: Induction of cell death in human PC-3 cells assessed as reduction in cell nucleus circularity at 1 to 10 uM measured after 72 hrs by Hoechst 33342 staining based high content imaging fluorescence microscopic analysis. The format is functional. As to conditions: dose 1-10 µM. The essentials: as §2
For series [15], the target named is Serine/threonine-protein kinase AKT (Homo sapiens) (UniProt P31751+Q9Y243+P31749). Kind of series: Inhibition of AKT phosphorylation in human PC-3 cells at IC50 concentration incubated for 48 hrs by Western blot analysis. Format: cell-based. Put shortly: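 Cells seeded at 5 × 10^4 per well and treated 48 h with an IC50 dose of CBD in DU145 or PC-3. Lysed in ice-cold RIPA with protease/phosphatase inhibitor. 40 μg protein per lane on SDS-PAGE, then PVDF. Probed overnight at 4 °C for phospho-AKT and total AKT, HRP detection. Densitometry normalised to loading control, then to vehicle. Mean ± SD, ≥3 experiments, t-test.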

A further series relates to PWR-1E. The experiment in a line: Induction of cell death in human PWR-1E cells assessed as reduction in nucleus circularity at 1 to 10 uM incubated for 72 hrs by Hoechst 33342 staining based high-content fluorescence microscopy. Format: toxicity. As to conditions: dose 1-10 µM.
In series [16] the test system is PC-3. The experiment in a line: Induction of apoptosis in human PC-3 cells at IC50 concentration incubated for 48 hrs by YO-PRO and PI staining based flow cytometry analysis. Format: functional, cell-based. The essentials: as §1
Series [17] deals with PC-3. Kind of series: Antiproliferative activity against human PC-3 cells assessed as reduction in cell colonies incubated for 48 hrs detached and reseeded without compound and measured after 7 days by glutaraldehyde/crystal violet staining based clonogenic assay relative to control. Format: functional. The arrangement: scale not given: the % may be the effect or the level left. The essentials: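 PC-3 cells left to adhere 24 h, then treated 48 h. Detached and reseeded at 500 cells per well without drug, then grown 7 days at 37 °C, 5% CO2, with medium changed every 2–3 days. Colonies fixed and stained with glutaraldehyde/crystal violet and counted.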

Series [18] deals with DU-145. Kind of series: Inhibition of cell invasion in human DU-145 cells incubated for 48 hrs by crystal violet staining based microscopic analysis. The format is functional.
Series [19] has as its system PC-3. The experiment in a line: Antiproliferative activity against human PC-3 cells assessed as reduction in cell confluency at 10 uM measured after 72 hrs by Hoechst 33342 staining based high content imaging fluorescence microscopic analysis. Format: functional. The essentials: as §2

Activity calls are given as the source filed them. The rule behind the calls is not given here.

Sequence of Serine/threonine-protein kinase AKT (Homo sapiens) (P31749 whole entry, looked up): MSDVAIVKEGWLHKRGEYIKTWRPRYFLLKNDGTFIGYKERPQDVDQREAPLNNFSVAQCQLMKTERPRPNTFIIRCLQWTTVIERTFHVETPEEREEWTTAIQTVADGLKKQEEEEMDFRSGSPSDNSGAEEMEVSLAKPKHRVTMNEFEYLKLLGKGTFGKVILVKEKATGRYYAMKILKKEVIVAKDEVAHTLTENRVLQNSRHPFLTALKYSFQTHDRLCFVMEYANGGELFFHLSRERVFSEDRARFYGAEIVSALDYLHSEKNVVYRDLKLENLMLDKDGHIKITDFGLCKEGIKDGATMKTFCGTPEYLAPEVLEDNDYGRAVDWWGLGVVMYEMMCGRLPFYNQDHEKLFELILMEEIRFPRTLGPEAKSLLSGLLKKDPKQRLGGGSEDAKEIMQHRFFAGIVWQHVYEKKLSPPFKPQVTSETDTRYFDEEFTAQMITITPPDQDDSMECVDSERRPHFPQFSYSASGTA
Sequence of Serine/threonine-protein kinase AKT (Homo sapiens) (P31751 whole entry, looked up): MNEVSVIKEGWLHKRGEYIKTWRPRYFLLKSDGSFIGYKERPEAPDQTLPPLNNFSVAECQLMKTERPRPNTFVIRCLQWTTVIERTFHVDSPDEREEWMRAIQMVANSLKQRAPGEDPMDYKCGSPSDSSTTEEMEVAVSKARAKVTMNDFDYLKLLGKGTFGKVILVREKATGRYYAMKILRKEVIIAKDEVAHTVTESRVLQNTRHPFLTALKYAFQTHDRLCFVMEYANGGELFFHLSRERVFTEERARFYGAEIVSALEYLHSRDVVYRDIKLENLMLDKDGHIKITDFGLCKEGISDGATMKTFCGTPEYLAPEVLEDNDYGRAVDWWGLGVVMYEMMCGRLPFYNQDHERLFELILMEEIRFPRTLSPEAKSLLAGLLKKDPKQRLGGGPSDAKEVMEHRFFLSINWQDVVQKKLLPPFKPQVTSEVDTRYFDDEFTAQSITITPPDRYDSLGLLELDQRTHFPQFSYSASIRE
Sequence of Serine/threonine-protein kinase AKT (Homo sapiens) (Q9Y243 whole entry, looked up): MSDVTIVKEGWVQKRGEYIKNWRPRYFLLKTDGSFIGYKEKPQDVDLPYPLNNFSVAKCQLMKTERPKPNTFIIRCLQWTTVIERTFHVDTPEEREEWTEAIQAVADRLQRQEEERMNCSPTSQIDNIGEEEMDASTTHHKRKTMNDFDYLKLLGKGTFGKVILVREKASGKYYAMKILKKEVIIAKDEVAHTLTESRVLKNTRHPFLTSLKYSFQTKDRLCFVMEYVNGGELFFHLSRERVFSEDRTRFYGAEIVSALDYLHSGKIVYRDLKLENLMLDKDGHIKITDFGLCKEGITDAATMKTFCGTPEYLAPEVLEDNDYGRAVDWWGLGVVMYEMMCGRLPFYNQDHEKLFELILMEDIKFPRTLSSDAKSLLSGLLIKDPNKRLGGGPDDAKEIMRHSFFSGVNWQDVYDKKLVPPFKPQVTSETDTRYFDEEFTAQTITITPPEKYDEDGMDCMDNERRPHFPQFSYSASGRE

With `C=C(C)[C@@H]1CCC(C)=C[C@H]1c1c(O)cc(CCCCC)cc1O` [CANNABIDIOL], the result in the series with DU-145 [1], with PC-3 [2], in the series with DU-145 [4], in the series on DU-145 [7], with DU-145 [12] and in the series on PC-3 [14] was inactive. Besides, the outcome in the series with PC-3 [16] was inactive. The result with PC-3 [3], with PC-3 [5], with DU-145 [6], in the series with PC-3 [8], with DU-145 [10] and in the series on PC-3 [19] was Active. Further, the IC50 worked out at 1.5 µM with DU-145 [9] and 12.3 µM with DU-145 [13]. In addition, the Activity in the series on DU-145 [11] was about 20%; in the series with PWR-1E, “Toxic”; with PC-3 [17], about 25%. The inhibition entry in series [15] is “inactive”. Moreover, the inhibition entry in the series with DU-145 [18] was “Active”.

The IC50 is the point on the concentration scale where inhibition reaches its midpoint.
